In ChEMBL document CHEMBL3392964, “Design, synthesis, and evaluation of novel imidazo[1,2-a][1,3,5]triazines and their derivatives as focal adhesion kinase inhibitors with antitumor activity” (J Med Chem, 2015):
Active and inactive are the calls of the source. The rule behind the calls is not given here.

Assays:
[1] = target: Protein-tyrosine kinase 2-beta (Homo sapiens) (UniProt Q14289); assay: Inhibition of human recombinant Pyk2 using poly[Glu:Tyr] as substrate at 1 uM by [gamma-33P]ATP-based assay
Sequence of Protein-tyrosine kinase 2-beta (Homo sapiens) (Q14289 whole entry, looked up): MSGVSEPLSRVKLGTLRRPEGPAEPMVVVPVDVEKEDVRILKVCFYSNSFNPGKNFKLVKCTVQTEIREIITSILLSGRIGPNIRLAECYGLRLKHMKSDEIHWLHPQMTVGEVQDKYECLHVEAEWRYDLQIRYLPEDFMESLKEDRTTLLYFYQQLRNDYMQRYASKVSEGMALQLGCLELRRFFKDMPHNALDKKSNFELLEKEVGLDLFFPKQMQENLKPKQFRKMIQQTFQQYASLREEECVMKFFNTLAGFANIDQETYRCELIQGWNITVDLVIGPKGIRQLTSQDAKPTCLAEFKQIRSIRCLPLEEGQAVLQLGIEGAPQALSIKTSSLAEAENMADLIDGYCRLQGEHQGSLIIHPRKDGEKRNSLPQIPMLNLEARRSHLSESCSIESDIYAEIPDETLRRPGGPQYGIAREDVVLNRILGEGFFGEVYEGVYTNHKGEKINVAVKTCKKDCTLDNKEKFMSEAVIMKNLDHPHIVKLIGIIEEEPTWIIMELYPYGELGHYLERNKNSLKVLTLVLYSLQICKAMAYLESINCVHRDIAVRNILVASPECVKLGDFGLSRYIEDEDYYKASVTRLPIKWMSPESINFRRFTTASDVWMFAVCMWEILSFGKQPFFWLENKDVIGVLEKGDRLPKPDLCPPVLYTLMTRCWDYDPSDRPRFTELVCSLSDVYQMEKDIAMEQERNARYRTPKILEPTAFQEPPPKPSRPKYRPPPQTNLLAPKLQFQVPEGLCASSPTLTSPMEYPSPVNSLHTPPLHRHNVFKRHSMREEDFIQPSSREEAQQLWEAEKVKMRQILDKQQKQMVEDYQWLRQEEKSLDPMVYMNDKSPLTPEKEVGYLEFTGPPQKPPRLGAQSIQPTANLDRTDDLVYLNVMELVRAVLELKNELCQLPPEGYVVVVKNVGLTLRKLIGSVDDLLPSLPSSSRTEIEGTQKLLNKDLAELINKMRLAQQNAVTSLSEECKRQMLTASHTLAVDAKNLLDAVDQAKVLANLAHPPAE
How it was run: (§1)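 Radioactive kinase assay with [γ33P]ATP and human recombinant kinase, compound tested at 1 μM.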

Focal adhesion kinase 1 [2] = target: T1, Focal adhesion kinase 1 (Homo sapiens, UniProt Q05397); assay: Inhibition of FAK phosphorylation at tyrosine 397 in human HCT116 cells after 48 hrs by FACEFAK ELISA; assay type: cell-based; conditions: HCT-116
How it was run: (§2)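 Cells in DMEM with 10% FBS, 3 × 10^3 per well, treated 48 h at 0.1, 1 and 10 μM. Fixed in 4% formaldehyde; antibodies to pTyr397-FAK or total FAK, HRP secondary, read at 450 nm. Crystal violet cell count at 595 nm. Phospho-FAK normalised to total FAK and cell number; fold decrease versus control, triplicate readings, three independent experiments.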
Target sequence in this assay (Q05397 2-1052 limits assumed): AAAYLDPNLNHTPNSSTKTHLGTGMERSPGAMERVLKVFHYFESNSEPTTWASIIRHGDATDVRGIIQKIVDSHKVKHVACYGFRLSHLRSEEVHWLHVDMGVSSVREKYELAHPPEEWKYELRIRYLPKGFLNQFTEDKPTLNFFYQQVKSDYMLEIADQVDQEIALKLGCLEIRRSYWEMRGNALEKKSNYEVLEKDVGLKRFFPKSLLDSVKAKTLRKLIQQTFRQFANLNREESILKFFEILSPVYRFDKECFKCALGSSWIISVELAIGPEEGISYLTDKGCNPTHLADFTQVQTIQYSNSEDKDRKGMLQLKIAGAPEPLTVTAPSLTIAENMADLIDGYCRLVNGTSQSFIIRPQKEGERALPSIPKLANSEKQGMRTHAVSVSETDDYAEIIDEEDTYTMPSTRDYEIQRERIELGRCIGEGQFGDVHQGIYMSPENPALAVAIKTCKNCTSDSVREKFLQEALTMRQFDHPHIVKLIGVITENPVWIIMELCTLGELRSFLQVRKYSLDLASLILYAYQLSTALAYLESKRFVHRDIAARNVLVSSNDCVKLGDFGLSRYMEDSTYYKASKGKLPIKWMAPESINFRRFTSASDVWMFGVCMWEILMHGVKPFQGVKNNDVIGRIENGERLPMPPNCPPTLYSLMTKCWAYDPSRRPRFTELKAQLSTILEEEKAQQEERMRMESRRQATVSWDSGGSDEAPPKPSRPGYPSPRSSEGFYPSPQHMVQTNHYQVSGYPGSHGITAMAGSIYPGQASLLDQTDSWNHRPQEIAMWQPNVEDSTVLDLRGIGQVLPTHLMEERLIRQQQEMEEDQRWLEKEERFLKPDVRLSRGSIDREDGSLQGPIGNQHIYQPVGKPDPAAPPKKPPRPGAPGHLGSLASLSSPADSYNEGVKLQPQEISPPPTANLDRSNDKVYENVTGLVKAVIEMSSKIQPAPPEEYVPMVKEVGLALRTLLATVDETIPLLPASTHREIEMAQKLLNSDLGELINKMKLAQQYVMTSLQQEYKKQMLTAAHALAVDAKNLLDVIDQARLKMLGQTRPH

Focal adhesion kinase 1 [3] = target: T1, Focal adhesion kinase 1; assay: Inhibition of FAK phosphorylation at tyrosine 397 in human MDA-MB-231 cells after 48 hrs by FACEFAK ELISA; assay type: cell-based; how it was run: as §2
Target sequence in this assay (Q05397 2-1052 limits assumed): as above

Focal adhesion kinase 1 [4] = target: T1, Focal adhesion kinase 1; assay: Inhibition of FAK phosphorylation at tyrosine 397 in human PC3 cells after 48 hrs by FACEFAK ELISA; assay type: cell-based; conditions: PC-3; how it was run: as §2
Target sequence in this assay (Q05397 2-1052 limits assumed): as above

MDA-MB-231 [5] = assay: Antiproliferative activity against human MDA-MB-231 cells after 48 hrs by WST-1 assay; assay type: functional, cell-based; conditions: MDA-MB-231, 48 h
How it was run: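 Exponentially growing cells in DMEM/10% FBS seeded at 5 × 10^3 per well, left overnight, then exposed 48 h to compounds diluted from DMSO; WST-1 added for 2 h, absorbance at 450 nm (reference 620 nm); viability as ratio to DMSO controls; three independent experiments, triplicate points; IC50 by nonlinear regression (log inhibitor vs normalized response, variable slope).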

[6] = (§3) Inhibition of colony formation in human U87MG cells after 2 weeks by crystal violet staining-based assay; assay type: functional, cell-based, U-87MG ATCC; conditions: U-87 MG, 336 h
How it was run: (§4)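 Seeding: 250 cells per well for HCT-116, 300 for U87MG, MDA-MB-231 and PC-3; incubated overnight, then exposed to a range of concentrations for 2 weeks. Fixed in 4% paraformaldehyde 30 min at room temperature, stained with 0.1% crystal violet. Colonies over 50 cells counted; colony formation rate calculated; IC50 by nonlinear regression.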

U-87MG ATCC [7] = assay: as §3; assay type: functional, cell-based; how it was run: as §4
MDA-MB-231 [8] = assay: Inhibition of colony formation in human MDA-MB-231 cells after 2 weeks by crystal violet staining-based assay; assay type: functional, cell-based; how it was run: as §4
[9] = (§5) Inhibition of colony formation in human PC3 cells after 2 weeks by crystal violet staining-based assay; assay type: functional, cell-based; conditions: PC-3, 336 h; how it was run: as §4
PC-3 = assay: as §5; assay type: functional, cell-based; how it was run: as §4
U-87 MG [10] = assay: Induction of apoptosis in human U87MG cells assessed as early apoptotic cells at 3 uM after 24 hrs by Annexin V-PE/7-AAD staining-based FACS analysis (reference value: 0.691%); assay type: functional, U-87MG ATCC
U-87 MG [11] = assay: Induction of apoptosis in human U87MG cells assessed as viable cells at 3 uM after 24 hrs by Annexin V-PE/7-AAD staining-based FACS analysis (reference value: 96.7%); assay type: functional, U-87MG ATCC; conditions: read-out: Activity
HCT-116 = assay: Induction of apoptosis in human HCT116 cells assessed as early apoptotic cells at 0.5 uM after 24 hrs by Annexin V-PE/7-AAD staining-based FACS analysis (reference value: 4.68%); assay type: functional
Focal adhesion kinase 1 [12] = target: T1, Focal adhesion kinase 1; assay: Inhibition of FAK (unknown origin) using ULight-poly GT as substrate after 1.6 hrs by TR-FRET assay
Target sequence in this assay (Q05397 whole entry): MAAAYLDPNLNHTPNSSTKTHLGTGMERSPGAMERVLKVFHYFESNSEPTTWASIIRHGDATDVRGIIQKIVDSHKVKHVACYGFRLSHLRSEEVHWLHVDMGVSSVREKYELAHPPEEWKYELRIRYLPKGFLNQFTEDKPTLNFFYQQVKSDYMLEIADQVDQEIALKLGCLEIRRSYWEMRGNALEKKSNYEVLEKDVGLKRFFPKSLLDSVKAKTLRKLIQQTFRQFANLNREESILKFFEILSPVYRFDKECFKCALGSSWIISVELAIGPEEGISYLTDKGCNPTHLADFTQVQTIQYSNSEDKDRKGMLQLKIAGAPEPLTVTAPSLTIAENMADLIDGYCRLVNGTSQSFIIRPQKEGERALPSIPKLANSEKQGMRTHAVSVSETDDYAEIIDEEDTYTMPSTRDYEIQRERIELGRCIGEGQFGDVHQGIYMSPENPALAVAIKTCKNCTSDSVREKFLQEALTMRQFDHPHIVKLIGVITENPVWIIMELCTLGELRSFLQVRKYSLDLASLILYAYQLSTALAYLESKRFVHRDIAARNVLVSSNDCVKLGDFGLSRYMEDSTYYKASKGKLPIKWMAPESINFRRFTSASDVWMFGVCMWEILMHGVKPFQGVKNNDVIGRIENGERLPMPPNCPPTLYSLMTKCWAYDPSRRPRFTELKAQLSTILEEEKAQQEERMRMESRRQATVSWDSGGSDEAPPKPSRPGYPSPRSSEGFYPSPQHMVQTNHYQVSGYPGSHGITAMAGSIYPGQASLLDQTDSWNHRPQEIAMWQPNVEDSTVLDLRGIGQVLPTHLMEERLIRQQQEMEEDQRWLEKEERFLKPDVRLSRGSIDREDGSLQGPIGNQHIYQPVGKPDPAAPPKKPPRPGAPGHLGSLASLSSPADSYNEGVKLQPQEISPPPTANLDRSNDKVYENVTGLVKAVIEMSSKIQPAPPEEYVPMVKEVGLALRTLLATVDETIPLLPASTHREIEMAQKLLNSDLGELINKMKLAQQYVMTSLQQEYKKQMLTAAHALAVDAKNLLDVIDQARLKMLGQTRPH

[13] = target: Insulin receptor (Homo sapiens) (UniProt P06213); assay: Inhibition of human recombinant IR using poly[Glu:Tyr] as substrate at 1 uM by [gamma-33P]ATP-based assay; how it was run: as §1
Sequence of Insulin receptor (Homo sapiens) (P06213 28-758 limits assumed): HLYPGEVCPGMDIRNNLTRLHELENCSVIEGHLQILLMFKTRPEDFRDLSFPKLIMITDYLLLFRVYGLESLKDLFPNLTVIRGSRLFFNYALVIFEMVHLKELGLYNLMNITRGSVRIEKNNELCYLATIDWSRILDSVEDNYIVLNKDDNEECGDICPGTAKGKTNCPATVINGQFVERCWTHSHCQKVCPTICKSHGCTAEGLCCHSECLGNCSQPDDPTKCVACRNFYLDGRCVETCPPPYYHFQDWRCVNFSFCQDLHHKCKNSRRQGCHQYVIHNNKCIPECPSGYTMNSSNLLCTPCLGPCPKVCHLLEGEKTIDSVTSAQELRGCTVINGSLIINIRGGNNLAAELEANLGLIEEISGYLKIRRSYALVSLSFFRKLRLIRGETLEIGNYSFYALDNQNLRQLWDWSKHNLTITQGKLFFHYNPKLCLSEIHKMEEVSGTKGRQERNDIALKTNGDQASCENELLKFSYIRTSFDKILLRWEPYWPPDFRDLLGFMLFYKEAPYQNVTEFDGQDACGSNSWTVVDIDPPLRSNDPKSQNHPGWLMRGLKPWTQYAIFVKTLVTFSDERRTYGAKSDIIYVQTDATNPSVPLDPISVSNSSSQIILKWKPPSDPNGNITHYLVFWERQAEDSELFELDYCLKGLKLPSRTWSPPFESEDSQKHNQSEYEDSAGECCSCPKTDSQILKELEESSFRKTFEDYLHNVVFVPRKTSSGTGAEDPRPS
Sequence of Insulin receptor (Homo sapiens) (P06213 763-1382 limits assumed): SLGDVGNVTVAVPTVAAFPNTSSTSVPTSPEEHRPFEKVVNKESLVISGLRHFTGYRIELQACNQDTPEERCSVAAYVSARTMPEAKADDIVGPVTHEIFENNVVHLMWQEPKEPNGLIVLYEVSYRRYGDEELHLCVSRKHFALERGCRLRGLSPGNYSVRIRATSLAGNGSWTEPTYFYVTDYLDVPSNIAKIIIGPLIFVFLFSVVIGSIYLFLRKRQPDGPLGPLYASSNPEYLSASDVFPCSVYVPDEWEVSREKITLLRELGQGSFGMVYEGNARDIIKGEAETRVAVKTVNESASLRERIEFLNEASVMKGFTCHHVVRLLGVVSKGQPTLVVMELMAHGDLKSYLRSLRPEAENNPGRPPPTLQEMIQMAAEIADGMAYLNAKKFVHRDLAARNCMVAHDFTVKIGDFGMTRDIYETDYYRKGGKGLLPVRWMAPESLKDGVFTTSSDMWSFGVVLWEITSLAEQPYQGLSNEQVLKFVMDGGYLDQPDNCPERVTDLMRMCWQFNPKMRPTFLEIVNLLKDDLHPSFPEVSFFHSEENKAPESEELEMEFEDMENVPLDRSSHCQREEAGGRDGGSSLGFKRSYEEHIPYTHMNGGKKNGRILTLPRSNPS

[14] = Cell cycle arrest in human U87MG cells assessed as accumulation at G0/G1 phase at 3 uM after 24 hrs by propidium iodide staining-based flow cytometry (reference value: 61.7%); assay type: functional; conditions: U-87MG ATCC
How it was run: (§6)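 Cells plated at 10^5 per well, left overnight, then exposed 24 h to compound or vehicle; stained 15 min at 37 °C with propidium iodide/Triton buffer; DNA content by flow cytometry, phase distribution fitted by Dean–Jett–Fox; HCT-116 at 0.3–0.5 μM, U87-MG at 0.3–3 μM; significance by unpaired Student's t test; one representative experiment.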

[15] = Cell cycle arrest in human U87MG cells assessed as accumulation at S phase at 3 uM after 24 hrs by propidium iodide staining-based flow cytometry (reference value: 16%); assay type: functional; conditions: U-87MG ATCC; how it was run: as §6
[16] = Cell cycle arrest in human U87MG cells assessed as accumulation at G2/M phase at 3 uM after 24 hrs by propidium iodide staining-based flow cytometry (reference value: 20%); assay type: functional; conditions: U-87MG ATCC; how it was run: as §6
[17] = Cell cycle arrest in human HCT116 cells assessed as accumulation at G0/G1 phase at 0.5 uM after 24 hrs by propidium iodide staining-based flow cytometry (reference value: 63.8%); assay type: functional; conditions: HCT-116; how it was run: as §6
[18] = Cell cycle arrest in human HCT116 cells assessed as accumulation at S phase at 0.5 uM after 24 hrs by propidium iodide staining-based flow cytometry (reference value: 17.7%); assay type: functional; conditions: HCT-116; how it was run: as §6
[19] = Cell cycle arrest in human U87MG cells at < 3 uM after 24 hrs by propidium iodide staining-based flow cytometry; assay type: functional; conditions: U-87MG ATCC; how it was run: as §6
[20] = Cell cycle arrest in human U87MG cells assessed as accumulation at G2 phase at 3 uM after 24 hrs by propidium iodide staining-based flow cytometry relative to control; assay type: functional; conditions: U-87MG ATCC
How it was run: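 U87-MG cells plated at 10^5 per well, incubated overnight, then exposed to compound or vehicle control for 24 h. Cells stained with propidium iodide in PI/triton buffer for 15 min at 37 °C and analysed by flow cytometry. Cell-cycle phases were assigned by the Dean–Jett–Fox method. Significance was tested by unpaired Student's t test, and one representative experiment is shown.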

U-87 MG [21] = assay: Reduction of cell adherence in human U87MG cells after 30 mins by toluidine blue staining-based […]; assay type: functional; conditions: U-87MG ATCC
How it was run: (§7)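 U87-MG cells grown in 10% serum, trypsinised, diluted to 100 000 cells/mL in 10% serum medium, then treated 30 min with compound or DMSO. 20 000 cells per well allowed to attach 1 h. Fixed in 4% paraformaldehyde 30 min, stained with 0.1% toluidine blue in 4% PFA 30 min, washed, OD read at 620 nm for attached cells.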

U-87 MG [22] = assay: Reduction of cell adherence in human U87MG cells at 3 uM after 30 mins by toluidine blue staining-based […]; assay type: functional, U-87MG ATCC; design: scale not given: the % may be the effect or the level left; how it was run: as §7
[23] = Antimigratory activity in human U87MG cells at 3 uM […] by transwell membrane assay; assay type: functional, U-87MG ATCC
U-87MG ATCC [24] = assay: Antimigratory activity in human U87MG cells after 30 mins by boyden chamber assay; assay type: functional, cell-based
[25] = Antiinvasive activity in human U87MG cells after 24 hrs by matrigel assay; assay type: functional, U-87MG ATCC
How it was run: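 U-87MG pre-exposed 24 h to compound or DMSO in 3% FBS, then 4 × 10^4 cells seeded in upper chamber of impedance-based CIM-16 plate (8 μm pore membrane) coated with Matrigel/collagen; lower chamber 10% FBS; cell index monitored at 37 °C, 5% CO2 for 12 h; slope (1/h) over set interval, DMSO slope set to 100; duplicate wells, repeated twice.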

## C=COC(=O)NCc1ccc(Nc2nc(Nc3ccccc3C(=O)NC)n3ccnc3n2)cc1
[1]
  inhibition: inactive
Focal adhesion kinase 1 [2]
  inhibition: Dose-dependent effect
Focal adhesion kinase 1 [3]
  inhibition: Dose-dependent effect
Focal adhesion kinase 1 [4]
  inhibition: Dose-dependent effect
MDA-MB-231 [5]
  IC50: 800 nM
[6]
  IC50: 420 nM
U-87MG ATCC [7]
  inhibition: Dose-dependent effect
MDA-MB-231 [8]
  inhibition: Dose-dependent effect
MDA-MB-231 [8]; MDA-MB-231, 336 h
  IC50: 140 nM
[9]
  IC50: 630 nM
PC-3
  inhibition: Dose-dependent effect
U-87 MG [10]
  Activity: 0.756%
U-87 MG [11]
  viability at 3 µM: 97.4%
HCT-116
  Activity: 13.3%
Focal adhesion kinase 1 [12]
  IC50: 50 nM
[13]
  inhibition: inactive
[14]
  Activity: 34.3%
[15]
  Activity: 5.08%
[16]
  Activity: 58.8%
[17]
  Activity: 29.9%
[18]
  Activity: 11.6%
[19]
  Activity: Active
[20]
  Ratio: 2.9
U-87 MG [21]
  Activity: Dose-dependent effect
U-87 MG [22]
  Activity: 50%
[23]
  Activity: 69.5%
U-87MG ATCC [24]
  Activity: Dose-dependent effect
[25]
  Activity: 50%
